Test results from ChEMBL document CHEMBL1136700, “Identification of a broad-spectrum azasordarin with improved pharmacokinetic properties” (Bioorg Med Chem Lett, 2003).
Values after ≈ are worked out from the molar mass of the structure shown.

Test system: Candida albicans
Experiment: Minimum inhibitory concentration (MIC) to Candida albicans after 48 hr
Type: functional
Conditions: not given
Outline: (§1)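 Antifungal susceptibility read visually; MIC taken as lowest drug concentration giving 90–100% inhibition of visible growth relative to drug-free controls, read over 48 h, or after 24 h where footnoted. Organisms: C. parapsilosis, C. albicans, Cryptococcus neoformans, C. glabrata, Aspergillus fumigatus, Aspergillus flavus.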

Structure (SMILES)	MIC
C=C(Cl)CN1C[C@H](OCC23C[C@@H]4[C@H](C)CC[C@H]4C4(C=O)CC2C=C(C(C)C)[C@@]34C(=O)O)O[C@H](C)[C@H]1C	< 0.06 mg/L
C=CCN1C[C@H](OCC23C[C@@H]4[C@H](C)CC[C@H]4C4(C=O)CC2C=C(C(C)C)[C@@]34C(=O)O)OC[C@H]1C	0.125 mg/L (≈ 0.265 µM)
CC(C)C1=CC2CC3(C=O)[C@@H]4CC[C@@H](C)[C@H]4CC2(CO[C@H]2CN(CC4CC4)[C@H](C)CO2)[C@]13C(=O)O	2 mg/L (≈ 4.12 µM)
CC(C)C1=CC2CC3(C=O)[C@@H]4CC[C@@H](C)[C@H]4CC2(CO[C@H]2CN(CC=C(F)F)[C@H](C)CO2)[C@]13C(=O)O	0.125 mg/L (≈ 0.246 µM)
CC(C)C1=CC2CC3(C=O)[C@@H]4CC[C@@H](C)[C@H]4CC2(CO[C@H]2CN(C/C=C\Cl)[C@H](C)CO2)[C@]13C(=O)O	0.125 mg/L (≈ 0.247 µM)
C=C(C)CN1C[C@H](OCC23C[C@@H]4[C@H](C)CC[C@H]4C4(C=O)CC2C=C(C(C)C)[C@@]34C(=O)O)OC[C@H]1C	< 0.06 mg/L
C=CC(=O)N1C[C@H](OCC23C[C@@H]4[C@H](C)CC[C@H]4C4(C=O)CC2C=C(C(C)C)[C@@]34C(=O)O)OC[C@H]1C	8 mg/L (≈ 16.5 µM)

Test system: Nakaseomyces glabratus
Experiment: Minimum inhibitory concentration (MIC) to Candida glabrata after 48 hours
Type: functional
Conditions: Nakaseomyces glabratus, 48 h; read-out: MIC
Outline: as §1

Structure (SMILES)	MIC
C=C(Cl)CN1C[C@H](OCC23C[C@@H]4[C@H](C)CC[C@H]4C4(C=O)CC2C=C(C(C)C)[C@@]34C(=O)O)O[C@H](C)[C@H]1C	0.25 mg/L (≈ 0.481 µM)
C=CCN1C[C@H](OCC23C[C@@H]4[C@H](C)CC[C@H]4C4(C=O)CC2C=C(C(C)C)[C@@]34C(=O)O)OC[C@H]1C	0.25 mg/L (≈ 0.53 µM)
CC(C)C1=CC2CC3(C=O)[C@@H]4CC[C@@H](C)[C@H]4CC2(CO[C@H]2CN(CC4CC4)[C@H](C)CO2)[C@]13C(=O)O	8 mg/L (≈ 16.5 µM)
CC(C)C1=CC2CC3(C=O)[C@@H]4CC[C@@H](C)[C@H]4CC2(CO[C@H]2CN(CC=C(F)F)[C@H](C)CO2)[C@]13C(=O)O	1 mg/L (≈ 1.97 µM)
CC(C)C1=CC2CC3(C=O)[C@@H]4CC[C@@H](C)[C@H]4CC2(CO[C@H]2CN(C/C=C\Cl)[C@H](C)CO2)[C@]13C(=O)O	1 mg/L (≈ 1.98 µM)
C=C(C)CN1C[C@H](OCC23C[C@@H]4[C@H](C)CC[C@H]4C4(C=O)CC2C=C(C(C)C)[C@@]34C(=O)O)OC[C@H]1C	0.125 mg/L (≈ 0.257 µM)
C=CC(=O)N1C[C@H](OCC23C[C@@H]4[C@H](C)CC[C@H]4C4(C=O)CC2C=C(C(C)C)[C@@]34C(=O)O)OC[C@H]1C	64 mg/L (≈ 132 µM)

Test system: Candida parapsilosis
Experiment: Minimum inhibitory concentration (MIC) to Candida parapsilosis after 48 hr
Type: functional
Conditions: Lodderomyces parapsilosis, 48 h; read-out: MIC
Outline: as §1

Structure (SMILES)	MIC
C=C(Cl)CN1C[C@H](OCC23C[C@@H]4[C@H](C)CC[C@H]4C4(C=O)CC2C=C(C(C)C)[C@@]34C(=O)O)O[C@H](C)[C@H]1C	8 mg/L (≈ 15.4 µM)
C=CCN1C[C@H](OCC23C[C@@H]4[C@H](C)CC[C@H]4C4(C=O)CC2C=C(C(C)C)[C@@]34C(=O)O)OC[C@H]1C	64 mg/L (≈ 136 µM)
CC(C)C1=CC2CC3(C=O)[C@@H]4CC[C@@H](C)[C@H]4CC2(CO[C@H]2CN(CC4CC4)[C@H](C)CO2)[C@]13C(=O)O	> 128 mg/L
CC(C)C1=CC2CC3(C=O)[C@@H]4CC[C@@H](C)[C@H]4CC2(CO[C@H]2CN(CC=C(F)F)[C@H](C)CO2)[C@]13C(=O)O	64 mg/L (≈ 126 µM)
CC(C)C1=CC2CC3(C=O)[C@@H]4CC[C@@H](C)[C@H]4CC2(CO[C@H]2CN(C/C=C\Cl)[C@H](C)CO2)[C@]13C(=O)O	> 128 mg/L
C=C(C)CN1C[C@H](OCC23C[C@@H]4[C@H](C)CC[C@H]4C4(C=O)CC2C=C(C(C)C)[C@@]34C(=O)O)OC[C@H]1C	8 mg/L (≈ 16.5 µM)
C=CC(=O)N1C[C@H](OCC23C[C@@H]4[C@H](C)CC[C@H]4C4(C=O)CC2C=C(C(C)C)[C@@]34C(=O)O)OC[C@H]1C	> 128 mg/L

Test system: Cryptococcus neoformans
Experiment: Minimum inhibitory concentration against Cryptococcus neoformans after 48 hours
Type: functional
Conditions: not given
Outline: as §1

Structure (SMILES)	MIC
C=C(Cl)CN1C[C@H](OCC23C[C@@H]4[C@H](C)CC[C@H]4C4(C=O)CC2C=C(C(C)C)[C@@]34C(=O)O)O[C@H](C)[C@H]1C	0.5 mg/L (≈ 0.961 µM)
C=CCN1C[C@H](OCC23C[C@@H]4[C@H](C)CC[C@H]4C4(C=O)CC2C=C(C(C)C)[C@@]34C(=O)O)OC[C@H]1C	128 mg/L (≈ 271 µM)
CC(C)C1=CC2CC3(C=O)[C@@H]4CC[C@@H](C)[C@H]4CC2(CO[C@H]2CN(CC4CC4)[C@H](C)CO2)[C@]13C(=O)O	> 128 mg/L
CC(C)C1=CC2CC3(C=O)[C@@H]4CC[C@@H](C)[C@H]4CC2(CO[C@H]2CN(CC=C(F)F)[C@H](C)CO2)[C@]13C(=O)O	64 mg/L (≈ 126 µM)
CC(C)C1=CC2CC3(C=O)[C@@H]4CC[C@@H](C)[C@H]4CC2(CO[C@H]2CN(C/C=C\Cl)[C@H](C)CO2)[C@]13C(=O)O	128 mg/L (≈ 253 µM)
C=C(C)CN1C[C@H](OCC23C[C@@H]4[C@H](C)CC[C@H]4C4(C=O)CC2C=C(C(C)C)[C@@]34C(=O)O)OC[C@H]1C	0.125 mg/L (≈ 0.257 µM)
C=CC(=O)N1C[C@H](OCC23C[C@@H]4[C@H](C)CC[C@H]4C4(C=O)CC2C=C(C(C)C)[C@@]34C(=O)O)OC[C@H]1C	128 mg/L (≈ 264 µM)

Test system: Aspergillus fumigatus
Experiment: Minimum inhibitory concentration (MIC) to Aspergillus fumigatus after 48 hr
Type: functional
Conditions: Aspergillus fumigatus, 48 h; read-out: MIC
Outline: as §1

Structure (SMILES)	MIC
C=C(Cl)CN1C[C@H](OCC23C[C@@H]4[C@H](C)CC[C@H]4C4(C=O)CC2C=C(C(C)C)[C@@]34C(=O)O)O[C@H](C)[C@H]1C	64 mg/L (≈ 123 µM)
C=CCN1C[C@H](OCC23C[C@@H]4[C@H](C)CC[C@H]4C4(C=O)CC2C=C(C(C)C)[C@@]34C(=O)O)OC[C@H]1C	> 128 mg/L
CC(C)C1=CC2CC3(C=O)[C@@H]4CC[C@@H](C)[C@H]4CC2(CO[C@H]2CN(CC4CC4)[C@H](C)CO2)[C@]13C(=O)O	> 128 mg/L
CC(C)C1=CC2CC3(C=O)[C@@H]4CC[C@@H](C)[C@H]4CC2(CO[C@H]2CN(CC=C(F)F)[C@H](C)CO2)[C@]13C(=O)O	> 128 mg/L
CC(C)C1=CC2CC3(C=O)[C@@H]4CC[C@@H](C)[C@H]4CC2(CO[C@H]2CN(C/C=C\Cl)[C@H](C)CO2)[C@]13C(=O)O	> 128 mg/L
C=C(C)CN1C[C@H](OCC23C[C@@H]4[C@H](C)CC[C@H]4C4(C=O)CC2C=C(C(C)C)[C@@]34C(=O)O)OC[C@H]1C	> 128 mg/L
C=CC(=O)N1C[C@H](OCC23C[C@@H]4[C@H](C)CC[C@H]4C4(C=O)CC2C=C(C(C)C)[C@@]34C(=O)O)OC[C@H]1C	> 128 mg/L

Test system: Aspergillus flavus
Experiment: Minimum inhibitory concentration (MIC) against Aspergillus flavus after 24 hours
Type: functional
Conditions: Aspergillus flavus, 24 h; read-out: MIC
Outline: as §1

Structure (SMILES)	MIC
C=C(Cl)CN1C[C@H](OCC23C[C@@H]4[C@H](C)CC[C@H]4C4(C=O)CC2C=C(C(C)C)[C@@]34C(=O)O)O[C@H](C)[C@H]1C	1 mg/L (≈ 1.92 µM)
C=CCN1C[C@H](OCC23C[C@@H]4[C@H](C)CC[C@H]4C4(C=O)CC2C=C(C(C)C)[C@@]34C(=O)O)OC[C@H]1C	> 128 mg/L
CC(C)C1=CC2CC3(C=O)[C@@H]4CC[C@@H](C)[C@H]4CC2(CO[C@H]2CN(CC4CC4)[C@H](C)CO2)[C@]13C(=O)O	> 128 mg/L
CC(C)C1=CC2CC3(C=O)[C@@H]4CC[C@@H](C)[C@H]4CC2(CO[C@H]2CN(CC=C(F)F)[C@H](C)CO2)[C@]13C(=O)O	> 128 mg/L
CC(C)C1=CC2CC3(C=O)[C@@H]4CC[C@@H](C)[C@H]4CC2(CO[C@H]2CN(C/C=C\Cl)[C@H](C)CO2)[C@]13C(=O)O	> 128 mg/L
C=C(C)CN1C[C@H](OCC23C[C@@H]4[C@H](C)CC[C@H]4C4(C=O)CC2C=C(C(C)C)[C@@]34C(=O)O)OC[C@H]1C	8 mg/L (≈ 16.5 µM)
C=CC(=O)N1C[C@H](OCC23C[C@@H]4[C@H](C)CC[C@H]4C4(C=O)CC2C=C(C(C)C)[C@@]34C(=O)O)OC[C@H]1C	> 128 mg/L
